Values joined by “and” are separate entries in the source; they are usually repeats but may differ in a detail not shown here. Equal entries are not always repeated.
Assays:
[1] = tested on: Rattus norvegicus; assay: Change in systolic blood pressure after iv administration of 1600 ug/Kg in the presence of isoprenaline (agonist) in anesthetized rats; format: functional, Artery
[2] = tested on: Rattus norvegicus; assay: Change in systolic blood pressure after iv administration of 400 ug/Kg in the presence of acetylcholine (agonist) in anesthetized rats; format: functional, Artery
In short: (§1)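 Anesthetized male Wistar rats, two groups of 8, received 400 or 1600 µg/kg iv. Before and after this dose, iv agonist challenges were given: noradrenaline 1 µg/kg, adrenaline, acetylcholine 2.50 µg/kg, or isoprenaline. Systolic/diastolic BP, heart rate and dP/dt responses were recorded before (control) and after dosing; significance was set at p < 0.05 versus control.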

[3] = tested on: Rattus norvegicus; assay: Change in diastolic blood pressure after iv administration of 1600 ug/Kg in the presence of adrenaline (agonist) in anesthetized rats; format: functional, Artery
In short: (§2)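 Urethane-anesthetized male Wistar rats (16 rats, two equal groups) received 400 or 1600 µg/kg compound iv. Cardiovascular responses to iv agonist boluses (noradrenaline 1 µg/kg, acetylcholine 2.50 µg/kg, adrenaline, isoprenaline) were measured before and after compound dosing. Peak responses are given as mean ± SE; p < 0.05 versus control mean.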

[4] = tested on: Rattus norvegicus; assay: Change in diastolic blood pressure after iv administration of 1600 ug/Kg in the presence of noradrenaline (agonist) in anesthetized rats; format: functional, Artery; in short: as §2
[5] = tested on: Rattus norvegicus; assay: Change in diastolic blood pressure after iv administration of 4.12 uM/kg in anesthetized rats; format: functional, Artery
[6] = tested on: Rattus norvegicus; assay: Change in diastolic blood pressure after iv administration of 400 ug/Kg in the presence of acetylcholine (agonist) in anesthetized rats; format: functional, Artery; in short: as §2
[7] = tested on: Rattus norvegicus; assay: Change in diastolic blood pressure after iv administration of 400 ug/Kg in the presence of isoprenaline (agonist) in anesthetized rats; format: functional, Artery; in short: as §2
[8] = tested on: Rattus norvegicus; assay: Change in systolic blood pressure after iv administration of 800 ug/Kg compound (treatment with papaverine(1 mg/Kg/min, iv)in anesthetized rats; format: functional, Artery
In short: (§3)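 Anesthetized rats, n = 6 per group, received iv doses of 200–1600 µg/kg (ratio 2.0) either alone (control) or under pretreatment: continuous iv papaverine infusion 1 mg/kg/min, reserpine 5 mg/kg/day ip for 2 days, or hexamethonium 5 mg/kg iv. Peak changes in BP, heart rate and dP/dt recorded; means ± SE, p < 0.05 versus control.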

[9] = tested on: Rattus norvegicus; assay: Change in diastolic blood pressure after iv administration of 50 ug/Kg in anesthetized rats; format: functional, Artery
In short: (§4)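 Adult male Wistar rats under ip ethylurethane (10% w/v in saline, 1 mL/kg) with tracheal cannula and spontaneous breathing, kept at 37 °C. Arterial BP was recorded by femoral artery catheter; compound in saline (50 µL) was given via femoral vein at 50–3200 µg/kg, ratio 2.0. Peak change is given as mean ± SE, n = 12 (n = 7 at 3200 µg/kg).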

[10] = tested on: Rattus norvegicus; assay: Change in diastolic blood pressure after iv administration of 800 ug/Kg compound (treatment with hexamethonium (5 mg/Kg, iv)in anesthetized rats; format: functional, Artery
In short: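 In anesthetized male Wistar rats, responses to iv compound (200–1600 µg/kg, ratio 2.0) were measured alone and under three pretreatments: continuous iv papaverine infusion (1 mg/kg/min), ip reserpine (5 mg/kg/day for 2 days), or iv hexamethonium (5 mg/kg). Peak changes are given as mean ± SE, n = 6 per group; p < 0.05 versus control.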

[11] = tested on: Rattus norvegicus; assay: Change in systolic blood pressure after iv administration of 1600 ug/Kg compound (treatment with reserpine(5 mg/kg/day for 2 days, ip)in anesthetized rats; format: functional, Artery
In short: (§5)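 Urethane-anesthetized male Wistar rats, 6 per group, received iv doses of 200-1600 µg/kg (ratio 2.0) given alone or under a pretreatment. Pretreatments were continuous iv papaverine infusion (1 mg/kg/min), reserpine 5 mg/kg/day ip for 2 days, or hexamethonium 5 mg/kg iv. Peak changes in femoral arterial BP and HR were recorded; values are mean ± SE.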

[12] = tested on: Rattus norvegicus; assay: Change in heart rate after iv administration of 3200 ug/Kg in anesthetized rats; format: functional; in short: as §4
[13] = tested on: Rattus norvegicus; assay: Change in heart rate after iv administration of 4.12 uM/kg in anesthetized rats; format: functional
[14] = tested on: Rattus norvegicus; assay: Change in heart rate after iv administration of 400 ug/kg compound (treatment with hexamethonium (5 mg/kg, iv))in anesthetized rats; format: functional; in short: as §5
[15] = tested on: Rattus norvegicus; assay: Change in heart rate after iv administration of 400 ug/Kg in the presence of adrenaline (agonist) in anesthetized rats; format: functional; in short: as §2
[16] = tested on: Rattus norvegicus; assay: Change in heart rate after iv administration of 400 ug/Kg in the presence of noradrenaline (agonist) in anesthetized rats; format: functional
[17] = tested on: Rattus norvegicus; assay: Change in heart rate after iv administration of 800 ug/Kg compound (treatment with hexamethonium (5 mg/Kg, iv)in anesthetized rats; format: functional; in short: as §5
[18] = tested on: Rattus norvegicus; assay: Change in heart rate after iv administration of 800 ug/Kg in anesthetized rats; format: functional
In short: (§6)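 Male Wistar rats (299 ± 3 g) were anesthetized with ethylurethane ip, tracheally cannulated and breathing spontaneously, at 37 °C, and stabilized for 60 min. Doses of 50-3200 µg/kg (ratio 2.0) in saline were injected by femoral vein, 50 µL each. Recordings: femoral arterial BP, electromagnetic abdominal-aortic flow, SV from integrated pulsatile flow, polygraphic RF. Peak changes, mean ± SE, n = 12 (n = 7 at 3200).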

[19] = tested on: Rattus norvegicus; assay: Change in mean aortic flow after iv administration of 1600 ug/Kg in anesthetized rats; format: functional; in short: as §6
[20] = tested on: Rattus norvegicus; assay: Change in mean aortic flow after iv administration of 50 ug/Kg in anesthetized rats; format: functional; in short: as §6
[21] = tested on: Rattus norvegicus; assay: Change in stroke volume after iv administration of 50 ug/Kg in anesthetized rats; format: functional; in short: as §6
[22] = tested on: Rattus norvegicus; assay: Change in respiratory frequency after iv administration of 100 ug/Kg in anesthetized rats; format: functional; in short: as §6
[23] = tested on: Rattus norvegicus; assay: Change in respiratory frequency after iv administration of 200 ug/Kg in anesthetized rats; format: functional; in short: as §6
[24] = tested on: Rattus norvegicus; assay: Maximum rate of rise of the left ventricular isovolumetric pressure was measured after iv administration of 200 ug/Kg in anesthetized rats; format: functional, Heart left ventricle
In short: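 Urethane-anesthetized (10% w/v, […] ip in saline) adult male Wistar rats, trachea cannulated, breathing spontaneously, 37 °C. Femoral artery catheter for blood pressure, femoral vein for dosing. Sequential iv doses 50–3200 µg/kg (ratio 2.0) in saline, each given after parameters returned to baseline. Peak changes recorded; means ± SE, n = 12 (n = 7 at 3200 µg/kg).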

[25] = tested on: Rattus norvegicus; assay: Maximum rate of rise of the left ventricular isovolumetric pressure was measured after iv administration of 1600 ug/Kg in the presence of isoprenaline (agonist) in anesthetized rats; format: functional, Heart left ventricle; in short: as §1
[26] = tested on: Rattus norvegicus; assay: Maximum rate of rise of the left ventricular isovolumetric pressure after iv administration of 800 ug/Kg compound (treatment with reserpine(5 mg/kg/day for 2 days, ip)in anesthetized rats; format: functional, Heart left ventricle; in short: as §3
[27] = tested on: Rattus norvegicus; assay: Change in respiratory frequency after iv administration of 50 ug/Kg in anesthetized rats; format: functional; in short: as §6

## COc1ccc(C2C(c3ccc(OC)c(OC)c3)[C@H](C(=O)NCCCC/N=C(\N)NCC=C(C)C)[C@@H]2C(=O)NCCCC/N=C(\N)NCC=C(C)C)cc1OC (stereo partly drawn) [CARACASANDIAMIDE]
[1]
  BP: -43 mmHg
[2]
  BP: -27 mmHg
[3]
  BP: 3 mmHg
[4]
  BP: 10 mmHg
[5]
  BP: -47 mmHg
[6]
  BP: -45 mmHg
[7]
  BP: -49 mmHg
[8]
  BP: -22 mmHg
[9]
  BP: 10 mmHg
  Change in BP: 13%
[10]
  BP: -53 mmHg
[11]
  BP: -16 mmHg
[12]
  Change in heart rate: -11%
  Heart rate: -41 beats min-1
[13]
  Heart rate: -35 beats min-1
[14]
  Heart rate: -46 beats min-1
[15]
  Heart rate: 24 beats min-1
[16]
  Heart rate: 23 beats min-1
[17]
  Heart rate: -57 beats min-1
[18]
  Change in heart rate: -4%
  Heart rate: -16 beats min-1
[19]
  Change in mean aortic flow: -49%
  Mean aortic flow: -36 mL/min
[20]
  Change in mean aortic flow: 26%
  Mean aortic flow: 19 mL/min
[21]
  Change in stroke volume: 36%
[22]
  Change in respiratory frequency: 6 beats min-1 and 6%
[23]
  Change in respiratory frequency: 9 beats min-1 and 9%
[24]
  Change in dP/dt: 22%
  dP/dt: 1369 mmHg s-1
[25]
  dP/dt: 14552 mmHg s-1
[26]
  dP/dt: 720 mmHg s-1
[27]
  Change in respiratory frequency: 5 beats min-1 and 5%

From ChEMBL document CHEMBL1132342, “Novel hypotensive agents from Verbesina caracasana. 6. Synthesis and pharmacology of caracasandiamide” (1999)
